PubChem BioAssay AID652186 (Vanderbilt Specialized Chemistry Center, 2013)
Activity calls are given as the source filed them. The rule behind the calls is not given here.

Molecular target: Metabotropic glutamate receptor 8 (Rattus norvegicus) (UniProt P70579)
Assay: mGlu8 modulation of glutamate calcium response, selectivity assay for mGlu5 silent allosteric modulator project, cell-based, rat, HEK293A, Galpha15, Fluo4 calcium (AID 652186)
Conditions: HEK293A rmGlu8+Galpha15, glutamate CRC
Method in brief: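 Assay system: Rat mGlu8 co-expressed with Galpha15 in HEK293 cells | Times: Fluo4-AM loading 60 min/37°C, compound 20 s, glutamate 80 s | Technique: Calcium mobilization by fluorescence of Fluo4-AM dye, 1 µM | Medium: HBSS, pH 7.4, with 2.5 mM probenecid and 20 mM HEPES | Probe or stimulus: Glutamate, 9 concentrations, 10 nM–1 mM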

Chain of Metabotropic glutamate receptor 8 (Rattus norvegicus) (P70579 whole entry, looked up): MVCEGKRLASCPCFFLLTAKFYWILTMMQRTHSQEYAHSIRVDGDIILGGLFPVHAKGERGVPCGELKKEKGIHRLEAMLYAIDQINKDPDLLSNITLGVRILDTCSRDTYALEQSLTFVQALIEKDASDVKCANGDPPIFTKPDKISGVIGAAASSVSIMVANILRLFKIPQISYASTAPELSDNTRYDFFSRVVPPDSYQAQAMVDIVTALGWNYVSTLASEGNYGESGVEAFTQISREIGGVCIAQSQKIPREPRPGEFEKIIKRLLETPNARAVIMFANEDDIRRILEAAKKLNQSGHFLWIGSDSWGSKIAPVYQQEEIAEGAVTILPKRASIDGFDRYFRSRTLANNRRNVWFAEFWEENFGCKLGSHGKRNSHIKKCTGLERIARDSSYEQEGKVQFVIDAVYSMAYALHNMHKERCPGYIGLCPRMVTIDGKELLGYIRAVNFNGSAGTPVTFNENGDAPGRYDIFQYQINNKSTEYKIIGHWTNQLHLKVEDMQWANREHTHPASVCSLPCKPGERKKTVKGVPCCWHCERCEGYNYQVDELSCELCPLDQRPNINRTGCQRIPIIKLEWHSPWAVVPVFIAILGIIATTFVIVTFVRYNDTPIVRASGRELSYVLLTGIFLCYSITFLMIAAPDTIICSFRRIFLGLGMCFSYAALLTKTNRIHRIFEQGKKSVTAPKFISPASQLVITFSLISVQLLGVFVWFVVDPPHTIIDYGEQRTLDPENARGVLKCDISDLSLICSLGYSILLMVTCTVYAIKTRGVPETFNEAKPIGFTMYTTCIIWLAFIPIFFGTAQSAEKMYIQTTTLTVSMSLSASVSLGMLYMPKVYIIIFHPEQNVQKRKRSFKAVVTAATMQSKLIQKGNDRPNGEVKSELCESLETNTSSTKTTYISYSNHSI

O=C(c1ccc(C#Cc2cccc(F)c2)cn1)N1CC2CC2C1 (stereo unspecified)
glutamate EC50 in presence of 10 uM compound (vehicle ~3 uM): inactive
